Experimental data taken from ChEMBL document CHEMBL4406821, “Novel dual inhibitors targeting CDK4 and VEGFR2 synergistically suppressed cancer progression and angiogenesis” (Eur J Med Chem, 2019).
Activity calls are given as the source filed them. No cut-off for these calls is given here.

Legend:
[1] = biological target: CDK4/Cyclin D3 (Homo sapiens) (UniProt P11802+P30281); assay: Inhibition of recombinant full length human CDK4/Cyclin D3 using Rb-fragmen as substrate at 1 uM incubated for 40 mins by [gamma-33P]-ATP based radiometric assay relative to control; format: protein-complex assay
Summary of the method: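 Kinase panel profiling at 1 μM performed by Eurofins KinaseProfiler; percent inhibition reported as mean of two independent experiments.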

[2] = system: HeLa; assay: Antiproliferative activity against human HeLa cells assessed as reduction in cell viability measured after 72 hrs by CCK8 assay; format: functional, cell-based
Summary of the method: (§1)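 Cells were seeded at 3×10³ cells/well and exposed to a range of concentrations or vehicle for 72 h. Viability was read by CCK-8 at 450 nm, with DMSO as blank and five replicates per sample. IC50 was calculated from the dose-response.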

[3] = system: T47D; assay: Antiproliferative activity against human T47D cells assessed as reduction in cell viability measured after 72 hrs by CCK8 assay; format: functional, cell-based; summary of the method: as §1
[4] = system: SiHa; assay: Antiproliferative activity against human SiHa cells assessed as reduction in cell viability measured after 72 hrs by CCK8 assay; format: functional, cell-based; summary of the method: as §1
[5] = system: MDA-MB-231; assay: Antiproliferative activity against human MDA-MB-231 cells assessed as reduction in cell viability measured after 72 hrs by CCK8 assay; format: functional, cell-based; conditions: MDA-MB-231, 72 h; summary of the method: as §1
[6] = system: HUVEC; assay: Antiproliferative activity against HUVEC cells assessed as reduction in cell viability measured after 72 hrs by CCK8 assay; format: functional, cell-based; conditions: Homo sapiens; summary of the method: as §1
[7] = system: MDA-MB-231; assay: Induction of cell cycle arrest in human MDA-MB-231 cells assessed as accumulation in G0/G1 phase at 40 nM incubated for 36 hrs by propidium iodide staining based flow cytometry; format: functional
Summary of the method: (§2)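 Cells were treated with graded concentrations for 36 h, then fixed overnight in 70% ice-cold ethanol at 4°C and resuspended in PBS. Staining used 50 µg/ml PI plus 5 µg/ml RNase at 37°C for 30 min. DNA content was analysed by FACS to give G0/G1, S and G2/M fractions.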

[8] = system: T47D; assay: Induction of cell cycle arrest in human T47D cells assessed as accumulation in G0/G1 phase at 40 nM incubated for 36 hrs by propidium iodide staining based flow cytometry; format: functional; summary of the method: as §2
[9] = system: SiHa; assay: Induction of cell cycle arrest in human SiHa cells assessed as accumulation in G0/G1 phase at 80 nM incubated for 36 hrs by propidium iodide staining based flow cytometry; format: functional; summary of the method: as §2
[10] = system: HeLa; assay: Induction of cell cycle arrest in human HeLa cells assessed as accumulation in G0/G1 phase at 80 nM incubated for 36 hrs by propidium iodide staining based flow cytometry; format: functional; summary of the method: as §2
[11] = system: MDA-MB-231; assay: Induction of apoptosis in human MDA-MB-231 cells assessed as decrease in Bcl2 expression at 40 nM incubated for 48 hrs by Western blot analysis; format: functional, cell-based
Summary of the method: (§3)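 Cells were treated for 48 h, washed three times with PBS, and lysed in RIPA buffer. Immunoblots used anti-Rb, anti-phospho-Rb, anti-Ki67 and anti-Bcl-2 (each 1:1000), with β-actin as loading control.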

[12] = system: T47D; assay: Induction of apoptosis in human T47D cells assessed as decrease in Bcl2 expression at 40 nM incubated for 48 hrs by Western blot analysis; format: functional, cell-based
Summary of the method: (§4)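 Cancer cells were exposed to graded concentrations for 48 h, washed three times in PBS and lysed in RIPA buffer. Immunoblots were probed with anti-Rb, anti-phospho-Rb, anti-Ki67 and anti-Bcl-2, each at 1:1000. β-actin served as loading control.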

[13] = system: SiHa; assay: Antitumor activity against human SiHa cells xenografted in NOD/SCID BALB/c mouse assessed as reduction in Ki67 expression at 40 mg/kg, po measured after 21 days by hematoxylin and eosin staining based immunohistochemistry; format: functional, organism-based
Summary of the method: (§5)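 Female NOD/SCID Balb/c mice, 6–8 weeks old, received 2×10^6 SiHa cells subcutaneously in the right flank. Once tumors reached 100 mm³, mice were randomized, 5 per group, and gavaged once daily for 21 days. Formalin-fixed, paraffin-embedded tumor sections were stained with Ki67 or CD31 antibody (1:100, 4 °C overnight), then biotin secondary and ABC-peroxidase/DAB, with hematoxylin counterstain.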

[14] = Toxicity in NOD/SCID BALB/c mouse xenografted with human SiHa cells assessed as body weight at 40 mg/kg, po administered for 21 days; format: organism-based; conditions: in vivo, 504 h
Summary of the method: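 Female NOD/SCID Balb/c mice, 6–8 weeks, implanted subcutaneously in right flank with 2×10^6 SiHa cells in 100 µL medium. At 100 mm³ tumors, randomized (5 mice/group) to daily oral gavage. Body weight monitored every 3 days; study ended day 21.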

[15] = system: HUVEC; assay: Antiproliferative activity against HUVEC cells assessed as reduction in cell viability at 40 nM measured upto 72 hrs by CCK8 assay; format: functional, cell-based; conditions: Homo sapiens
Summary of the method: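 HUVECs, 3×10³ cells/well, kept in 1640 medium with 10% FBS at 37°C and 5% CO₂. Cells were treated at 20 or 40 nM or vehicle, and viability was read by CCK-8 (absorbance 450 nm) at 0, 12, 24, 36, 48, 60 and 72 h. Five replicates per sample.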

[16] = system: HeLa; assay: Antiproliferative activity against human HeLa cells assessed as reduction in cell viability at 80 nM incubated for 48 hrs by EdU staining based laser scanning confocal microscopy; format: functional
Summary of the method: (§6)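 Cells, 5×10^4, were seeded in 24-well plates and treated for 48 h. They were then labeled using an EdU Apollo 488 imaging kit with Hoechst 33342 nuclear stain and imaged by laser scanning confocal microscopy. Percent EdU-positive cells = EdU-positive/Hoechst-stained × 100%.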

[17] = system: MDA-MB-231; assay: Inhibition of colony formation in human MDA-MB-231 cells at 40 nM incubated for 5 days by crystal violet staining based light microscopy; format: functional, cell-based
Summary of the method: (§7)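 4 × 10^3 cells per well were cultured with graded concentrations for 5 days. Cells were then fixed with 20% methanol, stained with 0.5% crystal violet and photographed by light microscopy.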

[18] = system: T47D; assay: Inhibition of colony formation in human T47D cells at 40 nM incubated for 5 days by crystal violet staining based light microscopy; format: functional, cell-based
Summary of the method: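 MDA-MB-231, T-47D, SiHa and HeLa cells seeded at 4×10^3/well and cultured with varying concentrations of drug or vehicle for 5 days. Fixed in 20% methanol, stained with 0.5% crystal violet, photographed under light microscopy. DMEM (T-47D) with 10% FBS, 37°C, 5% CO2.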

[19] = system: SiHa; assay: Inhibition of colony formation in human SiHa cells at 80 nM incubated for 5 days by crystal violet staining based light microscopy; format: functional, cell-based; summary of the method: as §7
[20] = system: HeLa; assay: Inhibition of colony formation in human HeLa cells at 80 nM incubated for 5 days by crystal violet staining based light microscopy; format: functional, cell-based; summary of the method: as §7
[21] = system: T47D; assay: Antiproliferative activity against human T47D cells assessed as reduction in cell viability at 40 nM incubated for 48 hrs by EdU staining based laser scanning confocal microscopy; format: functional; summary of the method: as §6
[22] = system: SiHa; assay: Antiproliferative activity against human SiHa cells assessed as reduction in cell viability at 80 nM incubated for 48 hrs by EdU staining based laser scanning confocal microscopy; format: functional; summary of the method: as §6
[23] = system: MDA-MB-231; assay: Antiproliferative activity against human MDA-MB-231 cells at 40 nM assessed as reduction in cell viability incubated for 48 hrs by EdU staining based laser scanning confocal microscopy; format: functional; summary of the method: as §6
[24] = system: MDA-MB-231; assay: Induction of apoptosis in human MDA-MB-231 cells at 40 nM incubated for 48 hrs by annexin V FITC and propidium iodide staining based flow cytometry; format: functional, cell-based
Summary of the method: (§8)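 Annexin V-FITC/PI double staining with flow-cytometric readout. MDA-MB-231, T-47D, SiHa and HeLa cells were treated with graded concentrations for 48 h. MDA-MB-231 and T-47D were grown in DMEM and SiHa in 1640 medium, each with 10% FBS and 1% penicillin/streptomycin at 37°C under 5% CO2. Early- and late-stage apoptotic fractions were scored.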

[25] = system: T47D; assay: Induction of apoptosis in human T47D cells at 40 nM incubated for 48 hrs by annexin V FITC and propidium iodide staining based flow cytometry; format: functional, cell-based; summary of the method: as §8
[26] = system: SiHa; assay: Induction of apoptosis in human SiHa cells at 40 nM incubated for 48 hrs by annexin V FITC and propidium iodide staining based flow cytometry; format: functional, cell-based; summary of the method: as §8
[27] = system: HeLa; assay: Induction of apoptosis in human HeLa cells at 40 nM incubated for 48 hrs by annexin V FITC and propidium iodide staining based flow cytometry; format: functional, cell-based
Summary of the method: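 Cells were treated for 48 h, stained with FITC Annexin V and PI, and analyzed by flow cytometry to count early and late apoptotic cells.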

[28] = system: SiHa; assay: Induction of apoptosis in human SiHa cells assessed as decrease in Bcl2 expression at 80 nM incubated for 48 hrs by Western blot analysis; format: functional, cell-based; summary of the method: as §4
[29] = system: HeLa; assay: Induction of apoptosis in human HeLa cells assessed as decrease in Bcl2 expression at 80 nM incubated for 48 hrs by Western blot analysis; format: functional, cell-based; summary of the method: as §3
[30] = system: SiHa; assay: Antitumor activity against human SiHa cells xenografted in NOD/SCID BALB/c mouse assessed as tumor growth inhibition at 40 mg/kg, po administered for 21 days; format: functional, organism-based
[31] = system: SiHa; assay: Antiangiogenic activity against human SiHa cells xenografted in NOD/SCID BALB/c mouse assessed as reduction in CD31 expression at 40 mg/kg, po measured after 21 days by hematoxylin and eosin staining based immunohistochemistry; format: functional, organism-based; summary of the method: as §5

inhibition [1]: 99%
IC50 [2]: 768 nM
IC50 [3]: 145 nM
IC50 [5]: 62 nM
SMILES: CCN1CCN(Cc2ccc(Nc3ncc(F)c(-c4cc(F)c5nc(C)n(C(C)C)c5c4)n3)nc2)CC1 [ABEMACICLIB]
IC50 [4]: 861 nM
IC50 [6]: 403 nM
Activity [7]: Active
Activity [8]: Active
Activity [9]: Active
Activity [10]: Active
Activity [11]: Active
Activity [12]: Active
inhibition [13]: Active
Activity [14]: Non-Toxic
inhibition [15]: Active
inhibition [16]: Active
inhibition [17]: Active
inhibition [18]: Active
inhibition [19]: Active
inhibition [20]: Active
inhibition [21]: Active
inhibition [22]: Active
inhibition [23]: Active
Activity [24]: Active
Activity [25]: Active
Activity [26]: Active
Activity [27]: Active
Activity [28]: Active
Activity [29]: Active
TGI [30]: Active
inhibition [31]: Active
